Data: ChEMBL document CHEMBL4190220, “Withanolides from Aeroponically Grown Physalis peruviana and Their Selective Cytotoxicity to Prostate Cancer and Renal Carcinoma Cells” (J Nat Prod, 2017)
Active and inactive are the calls of the source. The rule behind the calls is not given here.

Columns and labels:
M14 = test: Cytotoxicity against human M14 cells assessed as reduction in cell viability up to 5 uM after 72 hrs by CellTiter96 AQueous one solution cell proliferation assay; format: functional, cell-based
Outline: (§1)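 Melanoma cells in DMEM-based medium (5% fetal calf serum, glutamine, nonessential amino acids, pyruvate, HEPES, 2-mercaptoethanol, antibiotics). 5000 cells were grown overnight at 37 °C, then exposed to compound in DMSO in triplicate wells for 72 h. MTS absorbance at 490 nm after 2 h. % cytotoxicity = (A medium − A treatment)/A medium × 100.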

LNCaP = test: Cytotoxicity against human LNCAP cells assessed as reduction in cell viability up to 5 uM after 72 hrs by CellTiter96 AQueous one solution cell proliferation assay; format: functional, cell-based
Outline: (§2)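 Cells in RPMI with 5% fetal calf serum, glutamine, nonessential amino acids, pyruvate, HEPES, 2-mercaptoethanol and antibiotics. Seeded at 10 000 (LNCaP) or 5000 (others) and grown overnight at 37 °C, then exposed to compound in DMSO, triplicate wells, 72 h. Read by MTS at 490 nm after 2 h. % cytotoxicity = (A medium − A treatment)/A medium × 100.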

CWR22R = test: Cytotoxicity against human 22Rv1 cells assessed as reduction in cell viability up to 5 uM after 72 hrs by CellTiter96 AQueous one solution cell proliferation assay; format: functional, cell-based; outline: as §2
SK-MEL-28 = test: Cytotoxicity against human SK-MEL-28 cells assessed as reduction in cell viability up to 5 uM after 72 hrs by CellTiter96 AQueous one solution cell proliferation assay; format: functional, cell-based; outline: as §1
ACHN = test: Cytotoxicity against human ACHN cells assessed as reduction in cell viability up to 5 uM after 72 hrs by CellTiter96 AQueous one solution cell proliferation assay; format: functional, cell-based; outline: as §2
HFF = test: Cytotoxicity against HFF cells assessed as reduction in cell viability up to 5 uM after 72 hrs by CellTiter96 AQueous one solution cell proliferation assay; format: cell-based; conditions: human; outline: as §2

Question: What does the source list for `C[C@H]1C(=O)OC[C@H]1C[C@@H](O)[C@](C)(O)[C@@]1(O)CC[C@@]2(O)[C@@H]3CC=C4CC=CC(=O)[C@]4(C)[C@H]3CC[C@]12C`?
Answer: Activity (M14): inactive; Activity (LNCaP): inactive; Activity (CWR22R): inactive; Activity (SK-MEL-28): inactive; Activity (ACHN): inactive; Activity (HFF): Non-Toxic

Question: Which results are given for `CC1=C(C)C(=O)O[C@@H]([C@](C)(O)[C@]2(O)CC[C@@]3(O)[C@@H]4C[C@@H](O)[C@@]5(O)CC=CC(=O)[C@]5(C)[C@H]4CC[C@]23C)C1`?
Answer: Activity (M14): inactive; Activity (LNCaP): inactive; Activity (CWR22R): inactive; Activity (SK-MEL-28): inactive; Activity (ACHN): inactive; Activity (HFF): Non-Toxic

Question: Which results are given for `CC1=C(C)C(=O)O[C@@H]([C@](C)(O)[C@]2(O)CC[C@@]3(O)[C@@H]4C[C@H](Cl)[C@]5(O)CC=CC(=O)[C@]5(C)[C@H]4CC[C@]23C)C1`?
Answer: Activity (M14): inactive; Activity (LNCaP): inactive; Activity (CWR22R): inactive; Activity (SK-MEL-28): inactive; Activity (ACHN): inactive; Activity (HFF): Non-Toxic

Question: For `C[C@H]1C(=O)OC[C@H]1C[C@@H](O)[C@](C)(O)[C@]1(O)CC[C@@]2(O)[C@@H]3CC=C4C=CCC(=O)[C@]4(C)[C@H]3CC[C@]12C`, which Activity (M14) is on record?
Answer: Its Activity is “inactive”.

Question: And the Activity (LNCaP)?
Answer: The Activity was “inactive”.

Question: What about the Activity (CWR22R) of the same compound?
Answer: Its Activity is “inactive”.

Question: What about the Activity (SK-MEL-28) of the same compound?
Answer: The Activity was “inactive”.

Question: And the Activity (ACHN)?
Answer: Its Activity is “inactive”.

Question: And the Activity (HFF)?
Answer: The Activity was “Non-Toxic”.

Question: Which results are given for `C[C@H]1C(=O)OC[C@H]1C[C@@H](O)[C@](C)(O)[C@]1(O)CC[C@@]2(O)[C@@H]3CC=C4CC=CC(=O)[C@]4(C)[C@H]3CC[C@]12C`?
Answer: Activity (M14): inactive; Activity (LNCaP): inactive; Activity (CWR22R): inactive; Activity (SK-MEL-28): inactive; Activity (ACHN): inactive; Activity (HFF): Non-Toxic

Question: What does the source list for `CC1=C(C)C(=O)O[C@@H]([C@](C)(O)C2=CC[C@@]3(O)[C@@H]4C[C@H]5O[C@]56CC=CC(=O)[C@]6(C)[C@H]4CC[C@]23C)C1`?
Answer: Activity (M14): inactive; Activity (LNCaP): inactive; Activity (CWR22R): inactive; Activity (SK-MEL-28): inactive; Activity (ACHN): inactive; Activity (HFF): Non-Toxic

Question: Which Activity (M14) does the source give for `C[C@H]1C(=O)OC[C@H]1C[C@@H](O)[C@](C)(O)C1=CC[C@H]2[C@@H]3C[C@H]4O[C@]45CC=CC(=O)[C@]5(C)[C@H]3CC[C@]12C` here?
Answer: The Activity was “inactive”.

Question: And the Activity (LNCaP)?
Answer: The Activity was “inactive”.

Question: What about the Activity (CWR22R) of the same compound?
Answer: The Activity was “inactive”.

Question: What about the Activity (SK-MEL-28) of the same compound?
Answer: The Activity was “inactive”.

Question: What about the Activity (ACHN) of the same compound?
Answer: Its Activity is “inactive”.

Question: What about the Activity (HFF) of the same compound?
Answer: The Activity was “Non-Toxic”.

Question: For `C[C@H]1C(=O)O[C@@H]([C@](C)(O)[C@H]2CC[C@@]3(O)[C@@H]4CC=C5CC=CC(=O)[C@]5(C)[C@H]4CC[C@]23C)[C@@H](O)[C@@H]1CO`, which Activity (M14) is on record?
Answer: The Activity was “inactive”.

Question: And the Activity (LNCaP)?
Answer: Its Activity is “inactive”.

Question: And the Activity (CWR22R)?
Answer: Its Activity is “inactive”.

Question: What about the Activity (SK-MEL-28) of the same compound?
Answer: The Activity was “inactive”.

Question: What about the Activity (ACHN) of the same compound?
Answer: The Activity was “inactive”.

Question: And the Activity (HFF)?
Answer: The Activity was “Non-Toxic”.

Question: Which results are given for `CC1=C(C)C(=O)O[C@@H]([C@](C)(O)C2=CC[C@@]3(O)[C@@H]4C[C@H]5O[C@]56[C@@H](O)C=CC(=O)[C@]6(C)[C@H]4CC[C@]23C)C1`?
Answer: Activity (M14): inactive; Activity (LNCaP): inactive; Activity (CWR22R): inactive; Activity (SK-MEL-28): inactive; Activity (ACHN): inactive; Activity (HFF): Non-Toxic

Question: How did the Activity (M14) turn out when `C[C@H]1C(=O)OC[C@H]1C[C@@H](O)[C@](C)(O)[C@H]1CC[C@@]2(O)[C@@H]3CC=C4CC=CC(=O)[C@]4(C)[C@H]3CC[C@]12C` was run?
Answer: Its Activity is “inactive”.

Question: What about the Activity (LNCaP) of the same compound?
Answer: Its Activity is “inactive”.

Question: What about the Activity (CWR22R) of the same compound?
Answer: Its Activity is “inactive”.

Question: What about the Activity (SK-MEL-28) of the same compound?
Answer: Its Activity is “inactive”.

Question: And the Activity (ACHN)?
Answer: Its Activity is “inactive”.

Question: And the Activity (HFF)?
Answer: The Activity was “Non-Toxic”.
